Active and inactive are the calls of the source. No cut-off for these calls is given here.
Legend:
[1] = tested on: Mus musculus; experiment: (§1) Hepatoprotective activity against isoniazid-rifampicin induced liver injury in BALB/c mouse assessed as reduction AST level at 100 mg/kg, po bid for 3 days starting 30 mins prior isoniazid-rifampicin administration measured 24 hrs post-last dose of isoniazid-rifampicin relative to control; type: functional; set-up: scale not given: the % may be the effect or the level left
In short: (§2)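 Serum AST and ALT measured with commercial kits in blood drawn 24 h after the last of three daily oral isoniazid (50 mg/kg) + rifampicin (100 mg/kg) doses. 6 male BALB/c mice per group, mean ± SEM, one-way ANOVA with Newman–Keuls test.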

[2] = tested on: Mus musculus; experiment: Hepatoprotective activity against isoniazid-rifampicin induced liver injury in BALB/c mouse assessed as reduction ALT level at 100 mg/kg, po bid for 3 days starting 30 mins prior isoniazid-rifampicin administration measured 24 hrs post-last dose of isoniazid-rifampicin relative to control; type: functional; set-up: scale not given: the % may be the effect or the level left; in short: as §2
[3] = tested on: Mus musculus; experiment: (§3) Hepatoprotective activity against isoniazid-rifampicin induced liver injury in BALB/c mouse assessed as reversal of GSH depletion at 100 mg/kg, po bid for 3 days starting 30 mins prior isoniazid-rifampicin administration measured 24 hrs post-last dose of isoniazid-rifampicin relative to control; type: functional
In short: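 Reduced glutathione assayed with DTNB. Liver homogenized 1:9 w/v in 0.9% saline, spun 3500g 20 min 4 °C. Supernatant deproteinized with 4% sulfosalicylic acid, spun again, then mixed with 0.1 M phosphate buffer and 0.01 M DTNB. Absorbance at 412 nm. 6 mice/group, mean ± SEM.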

[4] = tested on: Mus musculus; experiment: as §3, with “increase in catalase activity” for “reversal of GSH”; type: functional
In short: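 Liver homogenized 1:9 w/v in 0.9% saline and spun 3500g, 10 min, 4 °C. Supernatant in 50 mM PBS pH 7.0 with 20 mM H2O2 substrate. H2O2 decomposition followed continuously at 240 nm (Aebi method), expressed as mmol H2O2/min/mg protein. n = 6 mice, mean ± SEM.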

[5] = tested on: Mus musculus; experiment: as §1, with “in hepatic myeloperoxidase activity” for “AST level”; type: functional; set-up: scale not given: the % may be the effect or the level left
In short: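 Neutrophil recruitment estimated from hepatic myeloperoxidase activity (modified Paszcuk method), expressed as OD/mg tissue. Livers collected 24 h after the last oral isoniazid 50 mg/kg + rifampicin 100 mg/kg dose of a 3-day course. 6 male BALB/c mice/group, mean ± SEM.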

[6] = tested on: Mus musculus; experiment: Hepatoprotective activity against isoniazid-rifampicin induced liver injury in BALB/c mouse assessed as reduction in hepatic lesion at 100 mg/kg, po bid for 3 days starting 30 mins prior isoniazid-rifampicin administration measured 24 hrs post-last dose of isoniazid-rifampicin relative to control; type: functional, organism-based; set-up: dose 100 mg/kg
In short: (§4)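 Liver fixed in 10% formaldehyde and paraffin-embedded. 4 μm sections stained with hematoxylin and eosin, examined by light microscopy by a veterinary pathologist blinded to groups. Tissue taken 24 h after the last of 3 daily oral isoniazid (50 mg/kg) + rifampicin (100 mg/kg) doses.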

[7] = tested on: Mus musculus; experiment: as §1, with “in fatty accumulation” for “AST level”; type: functional, organism-based; set-up: dose 100 mg/kg; in short: as §4
[8] = tested on: Mus musculus; experiment: as §1, with “prevention of liver statosis development” for “reduction AST level”; type: functional, organism-based; set-up: dose 100 mg/kg; in short: as §4
[9] = tested on: Mus musculus; experiment: Hepatoprotective activity against isoniazid-rifampicin induced liver injury in BALB/c mouse assessed as reduction in IL6 level at 100 mg/kg, po bid for 3 days starting 30 mins prior isoniazid-rifampicin administration measured 24 hrs post-last dose of isoniazid-rifampicin relative to control; type: functional, organism-based; set-up: dose 100 mg/kg
[10] = tested on: Mus musculus; experiment: Hepatoprotective activity against isoniazid-rifampicin induced liver injury in BALB/c mouse assessed as reduction in MCP-1 level at 100 mg/kg, po bid for 3 days starting 30 mins prior isoniazid-rifampicin administration measured 24 hrs post-last dose of isoniazid-rifampicin relative to control; type: functional, organism-based; set-up: dose 100 mg/kg
[11] = tested on: Mus musculus; experiment: as §1, with “restoration of SIRT1 mRNA” for “reduction AST”; type: functional, organism-based; set-up: dose 100 mg/kg
In short: (§5)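 Livers taken 24 h after the last of three daily oral isoniazid 50 mg/kg + rifampicin 100 mg/kg doses (in 1% DMSO/saline). Hepatic mRNA measured by qPCR with mouse GAPDH probe as endogenous control, reactions in duplicate, relative expression by the 2ΔΔC method. n = 6 male BALB/c mice/group, mean ± SEM.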

[12] = tested on: Mus musculus; experiment: (§6) Hepatoprotective activity against isoniazid-rifampicin induced liver injury in BALB/c mouse assessed as change in SIRT2 mRNA level at 100 mg/kg, po bid for 3 days starting 30 mins prior isoniazid-rifampicin administration measured 24 hrs post-last dose of isoniazid-rifampicin relative to control; type: functional, organism-based; set-up: dose 100 mg/kg; in short: as §5
[13] = tested on: Mus musculus; experiment: Hepatoprotective activity against isoniazid-rifampicin induced liver injury in BALB/c mouse assessed as change in SIRT3 mRNA level at 100 mg/kg, po bid for 3 days starting 30 mins prior isoniazid-rifampicin administration measured 24 hrs post-last dose of isoniazid-rifampicin relative to control; type: functional, organism-based; set-up: dose 100 mg/kg; in short: as §5
[14] = tested on: Mus musculus; experiment: Hepatoprotective activity against isoniazid-rifampicin induced liver injury in BALB/c mouse assessed as change in SIRT4 mRNA level at 100 mg/kg, po bid for 3 days starting 30 mins prior isoniazid-rifampicin administration measured 24 hrs post-last dose of isoniazid-rifampicin relative to control; type: functional, organism-based; set-up: dose 100 mg/kg; in short: as §5
[15] = tested on: Mus musculus; experiment: Hepatoprotective activity against isoniazid-rifampicin induced liver injury in BALB/c mouse assessed as change in SIRT5 mRNA level at 100 mg/kg, po bid for 3 days starting 30 mins prior isoniazid-rifampicin administration measured 24 hrs post-last dose of isoniazid-rifampicin relative to control; type: functional, organism-based; set-up: dose 100 mg/kg; in short: as §5
[16] = tested on: Mus musculus; experiment: Hepatoprotective activity against isoniazid-rifampicin induced liver injury in BALB/c mouse assessed as change in SIRT6 mRNA level at 100 mg/kg, po bid for 3 days starting 30 mins prior isoniazid-rifampicin administration measured 24 hrs post-last dose of isoniazid-rifampicin relative to control; type: functional, organism-based; set-up: dose 100 mg/kg; in short: as §5
[17] = tested on: Mus musculus; experiment: Hepatoprotective activity against isoniazid-rifampicin induced liver injury in BALB/c mouse assessed as change in SIRT7 mRNA level at 100 mg/kg, po bid for 3 days starting 30 mins prior isoniazid-rifampicin administration measured 24 hrs post-last dose of isoniazid-rifampicin relative to control; type: functional, organism-based; set-up: dose 100 mg/kg; in short: as §5
[18] = tested on: Mus musculus; experiment: as §1, with “in PPAR-gamma mRNA” for “AST”; type: functional, organism-based; set-up: dose 100 mg/kg; in short: as §5
[19] = tested on: Mus musculus; experiment: as §1, with “in PGC-1alpha mRNA” for “AST”; type: functional, organism-based; set-up: dose 100 mg/kg; in short: as §5
[20] = tested on: Mus musculus; experiment: as §6, with “effect on nicotinamide phosphoribosyltransferase” for “change in SIRT2”; type: functional, organism-based; set-up: dose 100 mg/kg; in short: as §5
[21] = tested on: Mus musculus; experiment: Hepatoprotective activity against isoniazid-rifampicin induced liver injury in BALB/c mouse assessed as effect on NAD+ concentration at 100 mg/kg, po bid for 3 days starting 30 mins prior isoniazid-rifampicin administration measured 24 hrs post-last dose of isoniazid-rifampicin relative to control; type: functional, organism-based; set-up: dose 100 mg/kg
In short: (§7)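 Liver NAD+ and NADH quantified with a commercial colorimetric kit per manufacturer's instructions, reduced product read at 565 nm. Tissue collected 24 h after the final oral isoniazid (50 mg/kg) + rifampicin (100 mg/kg) dose of a 3-day course. 6 male BALB/c mice per group.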

[22] = tested on: Mus musculus; experiment: Hepatoprotective activity against isoniazid-rifampicin induced liver injury in BALB/c mouse assessed as effect on NADH concentration at 100 mg/kg, po bid for 3 days starting 30 mins prior isoniazid-rifampicin administration measured 24 hrs post-last dose of isoniazid-rifampicin relative to control; type: functional, organism-based; set-up: dose 100 mg/kg; in short: as §7
[23] = tested on: Mus musculus; experiment: Hepatoprotective activity against isoniazid-rifampicin induced liver injury in BALB/c mouse assessed as reduction in TNFalpha level at 100 mg/kg, po bid for 3 days starting 30 mins prior isoniazid-rifampicin administration measured 24 hrs post-last dose of isoniazid-rifampicin relative to control; type: functional, organism-based; set-up: dose 100 mg/kg
In short: (§8)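 Cytokines measured in homogenized liver tissue by flow cytometry (488 nm laser, high-throughput sampler). Tissue from male BALB/c mice 24 h after final oral isoniazid 50 mg/kg + rifampicin 100 mg/kg. n = 6/group, mean ± SEM, one-way ANOVA/Newman–Keuls.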

[24] = tested on: Mus musculus; experiment: Hepatoprotective activity against isoniazid-rifampicin induced liver injury in BALB/c mouse assessed as reduction in IL-12p70 level at 100 mg/kg, po bid for 3 days starting 30 mins prior isoniazid-rifampicin administration measured 24 hrs post-last dose of isoniazid-rifampicin relative to control; type: functional, organism-based; set-up: dose 100 mg/kg; in short: as §8
[25] = tested on: Mus musculus; experiment: Hepatoprotective activity against isoniazid-rifampicin induced liver injury in BALB/c mouse assessed as reduction in IL-10 level at 100 mg/kg, po bid for 3 days starting 30 mins prior isoniazid-rifampicin administration measured 24 hrs post-last dose of isoniazid-rifampicin relative to control; type: functional, organism-based; set-up: dose 100 mg/kg; in short: as §8

With `Oc1ccc(/C=C/c2cc(O)cc(O)c2)cc1` [RESVERATROL] the Activity [1] was 36%, the Activity [2] was 58% and the Activity [3] was 89%. The Activity [4] was 34%, the Activity [5] was 19% and the Activity [6] was “Active”. The Activity [7] was “Active”, the Activity [8] was “Active” and the Activity [9] was “inactive”. The Activity [10] was “inactive”, the Activity [11] was “Active” and the Activity [12] was “inactive”. For the same compound, the Activity [13] was “inactive”, the Activity [14] was “inactive” and the Activity [15] was “inactive”. For the same compound, the Activity [16] was “inactive”, the Activity [17] was “inactive” and the Activity [18] was “Active”. The Activity [19] was “Active”, the Activity [20] was “inactive” and the Activity [21] was “inactive”. The Activity [22] was “inactive”, the Activity [23] was “Active” and the Activity [24] was “Active”. The Activity [25] was “Active”.

Reference: ChEMBL document CHEMBL3351334, “Protective effects of resveratrol on hepatotoxicity induced by isoniazid and rifampicin via SIRT1 modulation” (2014)
